Data set [1] addresses Class A carbapenemase KPC-2 (Escherichia coli) (UniProt A8DS27). Description: Inhibition of Escherichia coli EC1007 KPC-3 assessed as meropenem MIC at 4 ug/ml by broth microdilution method. (Dilution methods test growth across graded concentrations, often in twofold steps.)
For data set [2], the target named is T1, Class A carbapenemase (Enterobacter cloacae) (UniProt A7WP95).
T1 sequence (whole entry): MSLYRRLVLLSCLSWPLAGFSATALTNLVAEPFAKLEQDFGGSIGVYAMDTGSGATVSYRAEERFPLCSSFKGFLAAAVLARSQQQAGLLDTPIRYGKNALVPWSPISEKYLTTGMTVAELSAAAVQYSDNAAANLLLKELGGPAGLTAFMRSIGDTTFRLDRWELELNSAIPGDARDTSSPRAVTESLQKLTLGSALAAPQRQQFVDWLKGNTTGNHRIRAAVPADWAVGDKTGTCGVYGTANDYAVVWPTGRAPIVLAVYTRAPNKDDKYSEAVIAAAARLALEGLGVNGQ
Description: Inhibition of Enterobacter cloacae ECL1061 KPC-3 assessed as cefepime MIC at 4 ug/ml by broth microdilution method.

Data set [3] in a line: AUC (0 to infinity) in rat at 1000 mg/kg, iv administered as 0.5 hrs infusion by HPLC-MS method. Also noted: dose 1000 mg/kg, route intravenous, time infinity. The class given is ADME, organism-based. As to conditions: in vivo.
For data set [4], the target named is Beta lactamase TEM-1 (Klebsiella pneumoniae) (UniProt Q7B899). Briefly: Inhibition of Klebsiella pneumoniae KP1084 TEM-1 assessed as meropenem MIC at 4 ug/ml by broth microdilution method. A digest of the protocol:
(§1)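 CLSI broth microdilution (M07-A9, 2012) MIC of the carbapenem against clinical serine carbapenemase-producing strain, tested alone and with the inhibitor held at a fixed 4 μg/mL.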

The nature of data set [5]: Cmax in rat at 300 mg/kg, iv administered as 0.5 hrs infusion by HPLC-MS method. Also noted: dose 300 mg/kg, route intravenous. As to conditions: in vivo. Type of data set: ADME, organism-based.
Data set [6] is described as follows: Inhibition of Escherichia coli recombinant TEM-10 assessed as substrate nitrocefin degradation preincubated for 10 mins followed by substrate addition measured every 10 secs for 10 mins by spectrophotometric analysis. The essentials:
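β-Lactamases purified from overexpressing recombinant E. coli. Enzyme preincubated with inhibitor at varying concentrations for 10 min at room temperature in 50 mM Na phosphate pH 7.0, 0.1 mg/mL BSA. Then 50 μM nitrocefin (final) added and cleavage read at 490 nm every 10 s for 10 min. Ki derived by the Waley method.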

In data set [7] the test system is Klebsiella pneumoniae. Description: Inhibition of Klebsiella pneumoniae KP1087 CTX-M-15 assessed as imipenem MIC at 4 ug/ml by broth microdilution method.
The subject of data set [8] is Klebsiella pneumoniae. Description: Inhibition of Klebsiella pneumoniae KP1084 SHV-11 assessed as imipenem MIC at 4 ug/ml by broth microdilution method.
Data set [9] relates to Enterobacter cloacae. Description: Inhibition of Enterobacter cloacae ECL1003 SHV assessed as cefepime MIC at 4 ug/ml by broth microdilution method. A digest of the protocol: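 CLSI broth microdilution (M07-A9) against clinical strains expressing serine β-lactamases.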
Data set [10] has as its target Beta-lactamase (Klebsiella pneumoniae) (UniProt Q93LQ9). Description: Inhibition of Klebsiella pneumoniae KP1084 KPC-3 assessed as ertapenem MIC at 4 ug/ml by broth microdilution method. The essentials: as §1
Data set [11] concerns the target Beta lactamase TEM-1 (Klebsiella pneumoniae) (UniProt Q7B899). Description: Inhibition of Klebsiella pneumoniae KP1087 TEM-1 assessed as biapenem MIC at 4 ug/ml by broth microdilution method. The essentials:
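Carbapenem MIC by CLSI broth microdilution (M07-A9), carbapenem titrated with inhibitor held at fixed 4 μg/mL, against clinical serine-carbapenemase-producing strain KP1087 (KPC-2, CTX-M-15, SHV-11, TEM-1; double porin mutant).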

Data set [12] deals with Enterobacter cloacae. Briefly: Inhibition of Enterobacter cloacae ECL1058 SHV-11 assessed as biapenem MIC at 4 ug/ml by broth microdilution method.
Data set [13] concerns Klebsiella pneumoniae. Briefly: Inhibition of Klebsiella pneumoniae KP1084 SHV-11 assessed as meropenem MIC at 4 ug/ml by broth microdilution method. The essentials:
as §1

The subject of data set [14] is Klebsiella pneumoniae. Description: In vivo inhibition of KPC in Klebsiella pneumoniae KP1074 in Swiss webster neutropenic mouse lung infection model assessed as meropenem deltalog10CFU in lung at 50 mg/kg, ip administered every 2 hrs starting at 2 hrs postinfection measured after 24 hrs. The class given is functional.
The subject of another data set is Klebsiella oxytoca. Description: Inhibition of Klebsiella oxytoca KX1019 OXA-2 assessed as imipenem MIC at 4 ug/ml by broth microdilution method.
Data set [15] deals with Beta-lactamase (Klebsiella pneumoniae) (UniProt Q93LQ9). Description: Inhibition of Klebsiella pneumoniae KP1004 KPC 2 carbapenemase assessed as minimum concentration required to reduce biapenem MIC from […] ug/ml to 1 ug/mL by broth microdilution method.
Data set [16] deals with Klebsiella pneumoniae. Description: Inhibition of Klebsiella pneumoniae KP1087 SHV-11 assessed as biapenem MIC at 4 ug/ml by broth microdilution method. The essentials:
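CLSI broth microdilution (M07-A9) against clinical K. pneumoniae strain KP1087 (KPC-2, CTX-M-15, SHV-11, TEM-1); carbapenem MIC (μg/mL) read with the inhibitor held at a fixed 4 μg/mL, alongside carbapenem alone.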

For data set [17], the target named is Lysosomal protective protein (Homo sapiens, UniProt P10619). Briefly: Inhibition of cathepsin A (unknown origin) using MCA-RPPGFSAFK-Dnp as substrate preincubated for 10 mins followed by substrate addition measured for 30 mins by […] analysis.
Lysosomal protective protein, sequence (P10619 29-326 limits assumed): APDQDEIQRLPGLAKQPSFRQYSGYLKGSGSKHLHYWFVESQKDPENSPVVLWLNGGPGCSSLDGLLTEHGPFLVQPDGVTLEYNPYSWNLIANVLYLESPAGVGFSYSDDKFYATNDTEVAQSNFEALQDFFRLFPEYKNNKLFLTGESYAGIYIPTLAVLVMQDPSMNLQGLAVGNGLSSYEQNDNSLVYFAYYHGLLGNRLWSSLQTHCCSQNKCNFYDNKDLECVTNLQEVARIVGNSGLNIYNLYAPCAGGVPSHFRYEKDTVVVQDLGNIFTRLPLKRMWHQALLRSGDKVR
Lysosomal protective protein, sequence (P10619 327-480 limits assumed): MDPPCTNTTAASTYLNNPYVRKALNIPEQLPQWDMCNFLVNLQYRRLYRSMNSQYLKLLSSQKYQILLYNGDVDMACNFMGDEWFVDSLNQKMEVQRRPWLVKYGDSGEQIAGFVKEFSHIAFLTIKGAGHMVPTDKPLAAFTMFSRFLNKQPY

A value given as a limit tells only on which side of the number the result lay.

Regarding `O=C(O)C[C@@H]1CC[C@H](NC(=O)Cc2cccs2)B(O)O1` [VABORBACTAM], the MIC in data set [1] was below 0.06 µg/mL; in [2] it was 2 µg/mL; in [4], 0.5 µg/mL; in the data set on Klebsiella pneumoniae [7], 0.25 µg/mL; with Klebsiella pneumoniae [8] it was 0.25 µg/mL; in the data set on Enterobacter cloacae [9], 8 µg/mL. The MIC in [10] is 4 µg/mL; in data set [11], 0.25 µg/mL; in the data set with Enterobacter cloacae [12], below 0.06 µg/mL; in the data set on Klebsiella pneumoniae [13], 0.5 µg/mL; in the data set on Klebsiella oxytoca it was 0.13 µg/mL; in the data set on Klebsiella pneumoniae [16], 0.25 µg/mL. For the same compound, the AUC(0-inf) (as a rule, the area under the concentration-time curve extrapolated to infinity) in data set [3] came out at 1040 µg·h/mL. Moreover, the maximum concentration (Cmax) (commonly the maximum level reached in the sampled fluid or tissue) in data set [5] amounted to 735 µg/mL. For the same compound, the inhibitory constant (Ki) (commonly a measure of affinity in units of concentration, obtained from inhibition or displacement) in data set [6] was 0.11 µM. Besides, in the data set on Klebsiella pneumoniae [14], the deltalog10CFU is reported as -2.03. Further, the MEC in data set [15] was 0.02 µg/mL. Besides, inhibition in data set [17] was half-maximal at 1000 µM (IC50).

Values taken from ChEMBL document CHEMBL3576866, “Discovery of a Cyclic Boronic Acid β-Lactamase Inhibitor (RPX7009) with Utility vs Class A Serine Carbapenemases” (J Med Chem, 2015).
